Published values of several laboratories.
Target: Inhibitor of nuclear factor kappa-B kinase subunit epsilon (IKBKE, Homo sapiens, UniProt Q14164)
Effect on: enzyme activity
Residues used in one study (Q14164 1-716): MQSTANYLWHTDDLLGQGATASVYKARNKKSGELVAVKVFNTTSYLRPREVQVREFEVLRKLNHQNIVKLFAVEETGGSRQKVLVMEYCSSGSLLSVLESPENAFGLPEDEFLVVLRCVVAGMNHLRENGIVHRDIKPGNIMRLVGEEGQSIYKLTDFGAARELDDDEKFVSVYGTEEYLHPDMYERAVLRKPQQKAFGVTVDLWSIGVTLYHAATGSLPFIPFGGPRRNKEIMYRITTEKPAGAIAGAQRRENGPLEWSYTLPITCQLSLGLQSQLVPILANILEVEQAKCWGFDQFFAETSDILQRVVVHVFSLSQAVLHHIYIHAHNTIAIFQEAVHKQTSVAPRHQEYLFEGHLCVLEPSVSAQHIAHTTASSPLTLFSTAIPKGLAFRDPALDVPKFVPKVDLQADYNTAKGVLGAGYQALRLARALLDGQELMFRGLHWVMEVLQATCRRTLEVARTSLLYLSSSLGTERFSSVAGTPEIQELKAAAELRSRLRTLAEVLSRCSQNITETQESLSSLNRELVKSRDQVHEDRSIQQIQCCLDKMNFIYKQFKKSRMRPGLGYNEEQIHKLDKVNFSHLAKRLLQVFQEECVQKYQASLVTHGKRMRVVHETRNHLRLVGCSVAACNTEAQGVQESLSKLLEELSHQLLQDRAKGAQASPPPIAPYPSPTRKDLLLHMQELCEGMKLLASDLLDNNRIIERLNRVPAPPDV

| Compound | mode | technique | tested at | remaining activity [%] |
| --- | --- | --- | --- | --- |
| NS(=O)(=O)c1ccc(CNc2nc(Nc3cccc(NC(=O)N4CCCC4)c3)ncc2Br)cc1 | inhibitor | radiometric | 1 µM | 35 |
| O=C1Nc2ccc(Cl)cc2C1=Cc1cc(Cl)c(O)c(Cl)c1 |  |  | 0.5 µM | 94.7 |
| CC(C)(O)[C@H]1CC[C@H](Nc2ccc3ncc(-c4cccc(C(F)(F)F)c4)n3n2)CC1 | inhibitor |  | 1 µM | 90.2 |
| O=C(NCCCNc1nc(Nc2cccc(NC(=O)N3CCCC3)c2)ncc1I)c1cccs1 | inhibitor | radiometric | 1 µM | 2 |
| COc1cc(Nc2cnc(C#N)c(O[C@H](C)CN(C)C)n2)ncc1-c1cnn(C)c1 | inhibitor | radiometric | 1 µM | 78 |
| Cc1nn(CC(F)(F)F)cc1Nc1ncc(C2CC2)c(NCCc2c[nH]cn2)n1 | inhibitor | radiometric | 1 µM | 95 |
| COc1cc(Cl)c(C(=O)N[C@@H](CN[C@H]2CC[C@@H](N)CC2)Cc2ccc(C#N)cc2)cc1-c1ccc(CN[C@H](C)c2ccc(C)cc2)o1 | inhibitor |  | 1 µM | 89 |
| FC(F)c1nc2ccccc2n1-c1nc(N2CCOCC2)nc(N2CCOCC2)n1 | inhibitor |  | 10 µM | 84 |
| c1cc(CN2CCOCC2)cc(Nc2ncc(C3CC3)c(NCCc3c[nH]cn3)n2)c1 | inhibitor | radiometric | 1 µM | 55 |
| O=C(Nc1cnn(-c2csc(C(=O)NC3COC3)c2)c1)Nc1ccccc1Cl | inhibitor |  | 5 µM | 110 |
| Oc1cccc(-c2nc(N3CCOCC3)c3oc4ncccc4c3n2)c1 | inhibitor |  | 10 µM | 85 |
| CCN(CC)CCNC(=O)c1c(C)[nH]c(/C=C2\C(=O)Nc3ccc(Cl)cc32)c1C | inhibitor |  | 0.5 µM | 29.4 |
| Cc1nn(CC(F)(F)F)cc1Nc1ncc(Br)c(NCCc2cnc[nH]2)n1 | inhibitor | radiometric | 1 µM | 55 |
| O=C1NC(=O)c2cc(Nc3ccc(F)cc3)c(Nc3ccc(F)cc3)cc21 | inhibitor |  | 0.5 µM | 100 |
| CC(C)(C)c1nc2c(s1)c1nc(N)ncc1c1ccc(NS(=O)(=O)c3c(F)cccc3F)c(F)c12 | inhibitor | radiometric | 1 µM | 90 |
